Assay results as given in ChEMBL document CHEMBL1142302, “Discovery of subnanomolar arginine-glycine-aspartate-based alphaVbeta3/alphaVbeta5 integrin binders embedding 4-aminoproline residues” (J Med Chem, 2008).
*1 amine or outer side, *2 acyl side, *3 side chain or, on linkers, in order; H or OH if unused. Where a SMILES comes first, the peptide text is derived from it. Bridges are numbered along the chain shown (N, C = ends). [ ]: non-standard residue; d: D form. Pro(trans-4-NH2) = O=C([C@@H]1C[C@@H](N[*:3])CN1[*:1])[*:2]

How the values were obtained:
Integrin alpha-V/beta-5 [1] = target: T1, Integrin alpha-V/beta-5 (Homo sapiens, UniProt P06756+P18084); test: Displacement of [125I]echistatin from human integrin alpha-V-beta-5 receptor high affinity state by solid phase assay relative to control; format: protein-complex assay; details: concentration not given here
Integrin alpha-V/beta-3 [2] = target: T2, Integrin alpha-V/beta-3 (Homo sapiens, UniProt P05106+P06756); test: Displacement of [125I]echistatin from human integrin alpha-V-beta-3 receptor low affinity state by solid phase assay relative to control; format: protein-complex assay; set-up: concentration or dose not given beside the values; details: concentration not given here
Outline: (§1)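 Competition for [125I]-echistatin specific binding to purified human αvβ3 or αvβ5 integrin protein. Inhibition was plotted against test compound concentration. Each point is the mean ± SEM of triplicate determinations.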

Integrin alpha-V/beta-3 [3] = target: T2, Integrin alpha-V/beta-3; test: Displacement of [125I]echistatin from human integrin alpha-V-beta-3 receptor high affinity state by solid phase assay relative to control; format: protein-complex assay; set-up: concentration or dose not given beside the values; details: concentration not given here; outline: as §1
Integrin alpha-V/beta-5 [4] = target: T1, Integrin alpha-V/beta-5; test: Displacement of [125I]echistatin from human integrin alpha-V-beta-5 receptor low affinity state by solid phase assay relative to control; format: protein-complex assay; details: concentration not given here
Integrin alpha-V/beta-3 [5] = target: T2, Integrin alpha-V/beta-3; test: Displacement of [125I]echistatin from human integrin alpha-V-beta-3 receptor by solid phase assay; format: protein-complex assay
Outline: (§2)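 Competitive binding to purified human integrin protein (αVβ3 or αVβ5) measured as inhibition of [¹²⁵I]-echistatin specific binding over a range of inhibitor concentrations. Each point is the mean ± SEM of triplicate determinations, and IC50 is read from the inhibition curves.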
Target sequence in this assay (P05106 27-788 limits assumed): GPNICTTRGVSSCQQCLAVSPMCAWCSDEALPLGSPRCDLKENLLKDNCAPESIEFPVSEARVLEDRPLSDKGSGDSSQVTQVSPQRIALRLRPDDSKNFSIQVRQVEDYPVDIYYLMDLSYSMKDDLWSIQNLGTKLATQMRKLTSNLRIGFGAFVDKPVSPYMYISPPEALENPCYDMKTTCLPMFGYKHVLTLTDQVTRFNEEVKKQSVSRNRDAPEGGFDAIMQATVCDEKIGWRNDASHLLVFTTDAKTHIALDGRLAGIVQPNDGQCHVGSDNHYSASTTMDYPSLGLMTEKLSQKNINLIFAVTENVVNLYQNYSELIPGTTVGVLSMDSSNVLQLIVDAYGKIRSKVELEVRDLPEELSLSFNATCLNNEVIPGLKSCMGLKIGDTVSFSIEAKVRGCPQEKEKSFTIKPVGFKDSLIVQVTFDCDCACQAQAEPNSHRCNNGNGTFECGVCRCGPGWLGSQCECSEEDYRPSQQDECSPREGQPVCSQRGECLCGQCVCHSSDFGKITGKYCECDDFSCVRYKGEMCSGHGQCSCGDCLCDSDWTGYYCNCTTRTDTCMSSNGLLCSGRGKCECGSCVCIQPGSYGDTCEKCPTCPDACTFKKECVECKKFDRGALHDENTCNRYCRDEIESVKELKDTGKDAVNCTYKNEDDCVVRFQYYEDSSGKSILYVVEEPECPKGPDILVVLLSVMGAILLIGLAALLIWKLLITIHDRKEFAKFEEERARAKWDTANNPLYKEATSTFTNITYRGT
Target sequence in this assay (P06756 31-889 limits assumed): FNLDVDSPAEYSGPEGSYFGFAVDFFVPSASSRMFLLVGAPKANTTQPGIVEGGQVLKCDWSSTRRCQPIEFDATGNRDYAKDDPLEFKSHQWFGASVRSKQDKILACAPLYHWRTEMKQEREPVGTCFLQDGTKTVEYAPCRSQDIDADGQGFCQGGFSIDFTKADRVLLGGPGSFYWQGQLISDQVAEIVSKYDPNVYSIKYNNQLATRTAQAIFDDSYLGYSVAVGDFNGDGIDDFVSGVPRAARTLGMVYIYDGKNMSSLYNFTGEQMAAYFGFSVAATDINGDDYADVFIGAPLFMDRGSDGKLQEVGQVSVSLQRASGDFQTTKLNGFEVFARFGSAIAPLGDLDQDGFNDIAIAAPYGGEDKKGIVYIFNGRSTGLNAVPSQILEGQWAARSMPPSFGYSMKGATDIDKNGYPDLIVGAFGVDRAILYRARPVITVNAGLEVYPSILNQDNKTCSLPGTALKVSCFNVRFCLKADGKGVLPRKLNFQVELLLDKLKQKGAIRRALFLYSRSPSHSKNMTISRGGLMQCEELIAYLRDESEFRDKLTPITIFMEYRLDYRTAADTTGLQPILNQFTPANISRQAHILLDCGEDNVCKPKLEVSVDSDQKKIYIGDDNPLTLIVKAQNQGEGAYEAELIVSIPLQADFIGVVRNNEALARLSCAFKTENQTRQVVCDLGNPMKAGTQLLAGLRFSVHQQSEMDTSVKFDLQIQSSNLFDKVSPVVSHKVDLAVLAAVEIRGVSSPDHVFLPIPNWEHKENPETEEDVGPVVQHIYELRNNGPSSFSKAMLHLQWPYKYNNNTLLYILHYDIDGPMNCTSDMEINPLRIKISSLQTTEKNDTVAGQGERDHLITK
Target sequence in this assay (P06756 891-1048 limits assumed): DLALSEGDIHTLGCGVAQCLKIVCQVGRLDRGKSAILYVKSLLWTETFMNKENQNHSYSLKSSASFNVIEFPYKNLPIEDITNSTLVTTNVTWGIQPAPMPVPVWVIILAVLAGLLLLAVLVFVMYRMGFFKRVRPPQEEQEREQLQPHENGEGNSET

Integrin alpha-V/beta-5 [6] = target: T1, Integrin alpha-V/beta-5; test: Displacement of [125I]echistatin from human integrin alpha-V-beta-5 receptor by solid phase assay; format: protein-complex assay; outline: as §2
Target sequence in this assay (P06756 31-889 limits assumed): as the sequence (P06756 31-889 limits assumed) above
Target sequence in this assay (P06756 891-1048 limits assumed): as the sequence (P06756 891-1048 limits assumed) above
Target sequence in this assay (P18084 24-799 limits assumed): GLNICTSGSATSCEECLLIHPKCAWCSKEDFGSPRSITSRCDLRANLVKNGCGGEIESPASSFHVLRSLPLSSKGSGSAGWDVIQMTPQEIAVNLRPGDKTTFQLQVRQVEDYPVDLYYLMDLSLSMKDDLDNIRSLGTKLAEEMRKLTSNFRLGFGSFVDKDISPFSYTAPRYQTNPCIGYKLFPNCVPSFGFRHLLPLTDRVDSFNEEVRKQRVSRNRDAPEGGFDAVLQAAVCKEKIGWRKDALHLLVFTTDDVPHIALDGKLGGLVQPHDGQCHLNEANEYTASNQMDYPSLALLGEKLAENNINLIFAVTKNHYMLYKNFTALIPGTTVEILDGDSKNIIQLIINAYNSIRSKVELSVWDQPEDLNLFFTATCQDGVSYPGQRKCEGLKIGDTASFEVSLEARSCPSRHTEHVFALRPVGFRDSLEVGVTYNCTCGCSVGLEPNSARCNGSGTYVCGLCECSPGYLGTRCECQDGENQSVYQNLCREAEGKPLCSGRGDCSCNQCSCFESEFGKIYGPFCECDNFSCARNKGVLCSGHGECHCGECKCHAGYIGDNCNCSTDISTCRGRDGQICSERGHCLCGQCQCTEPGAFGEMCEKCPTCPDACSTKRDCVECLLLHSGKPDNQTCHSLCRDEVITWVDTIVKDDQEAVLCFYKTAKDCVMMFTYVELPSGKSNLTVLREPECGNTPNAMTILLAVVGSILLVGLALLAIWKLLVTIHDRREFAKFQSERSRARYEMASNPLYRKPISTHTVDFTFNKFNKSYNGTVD

Integrin alpha-V/beta-3 [7] = target: T2, Integrin alpha-V/beta-3; test: Displacement of [125I]echistatin from human integrin alpha-V-beta-3 receptor low affinity state by solid phase assay; format: protein-complex assay
Target sequence in this assay (P05106 27-788 limits assumed): as the sequence (P05106 27-788 limits assumed) above
Target sequence in this assay (P06756 31-889 limits assumed): as the sequence (P06756 31-889 limits assumed) above
Target sequence in this assay (P06756 891-1048 limits assumed): as the sequence (P06756 891-1048 limits assumed) above

Integrin alpha-V/beta-5 [8] = target: T1, Integrin alpha-V/beta-5; test: Displacement of [125I]echistatin from human integrin alpha-V-beta-5 receptor low affinity state by solid phase assay; format: protein-complex assay
Target sequence in this assay (P06756 31-889 limits assumed): as the sequence (P06756 31-889 limits assumed) above
Target sequence in this assay (P06756 891-1048 limits assumed): as the sequence (P06756 891-1048 limits assumed) above
Target sequence in this assay (P18084 24-799 limits assumed): as the sequence (P18084 24-799 limits assumed) above

Integrin alpha-5/beta-1 [9] = target: T3, Integrin alpha-5/beta-1 (Homo sapiens, UniProt P05556+P08648); test: Inhibition of human integrin alpha-5-beta-1 receptor mediated WM115 cell adhesion to vitronectin; format: cell-based, WM-115
Integrin alpha-5/beta-1 [10] = target: T3, Integrin alpha-5/beta-1; test: Inhibition of human integrin alpha5beta1 receptor mediated K562 cell adhesion to vitronectin; format: cell-based
Integrin alpha-V/beta-3 [11] = target: T2, Integrin alpha-V/beta-3; test: Inhibition of human integrin alpha-V-beta-3 receptor mediated K562 cell adhesion to vitronectin; format: cell-based
Target sequence in this assay (P05106 27-788 limits assumed): as the sequence (P05106 27-788 limits assumed) above
Target sequence in this assay (P06756 31-889 limits assumed): as the sequence (P06756 31-889 limits assumed) above
Target sequence in this assay (P06756 891-1048 limits assumed): as the sequence (P06756 891-1048 limits assumed) above

Integrin alpha-V/beta-3 [12] = target: T2, Integrin alpha-V/beta-3; test: Inhibition of human integrin alpha-v-beta-3 receptor mediated WM115 cell adhesion to vitronectin; format: cell-based, WM-115
Target sequence in this assay (P05106 27-788 limits assumed): as the sequence (P05106 27-788 limits assumed) above
Target sequence in this assay (P06756 31-889 limits assumed): as the sequence (P06756 31-889 limits assumed) above
Target sequence in this assay (P06756 891-1048 limits assumed): as the sequence (P06756 891-1048 limits assumed) above

Row | Compound | inhibition (Integrin alpha-V/beta-3 [2]) [%] | inhibition (Integrin alpha-V/beta-3 [3]) [%] | IC50 (Integrin alpha-V/beta-3 [5]) [nM] | IC50 (Integrin alpha-V/beta-3 [7]) [nM] | other results
1 | CCCCCCCN1C[C@@H]2C[C@H]1C(=O)N[C@@H](CCCNC(=N)N)C(=O)NCC(=O)N[C@@H](CC(=O)O)C(=O)N2 | 46.3 | 53.7 |  |  | inhibition (Integrin alpha-V/beta-5 [1]): 29%; inhibition (Integrin alpha-V/beta-5 [4]): 71%
2 | CCCCCCCN1C[C@@H]2C[C@H]1C(=O)N[C@@H](CCCN=C(N)N)C(=O)NCC(=O)N[C@@H](CC(=O)O)C(=O)N2 |  |  | 2.84 | 178 | IC50 (Integrin alpha-V/beta-5 [6]): 36.1 nM; IC50 (Integrin alpha-V/beta-5 [8]): 62.3 nM
3 | NC(N)=NCCC[C@@H]1NC(=O)[C@@H]2C[C@H](CN2C(=O)c2ccccc2)NC(=O)[C@H](CC(=O)O)NC(=O)CNC1=O |  |  | 174 | 327 | 
4 | N=C(N)NCCC[C@@H]1NC(=O)[C@@H]2C[C@@H](CN2C(=O)c2ccccc2)NC(=O)[C@H](CC(=O)O)NC(=O)CNC1=O | 42.2 | 57.8 |  |  | 
5 | NC(N)=NCCC[C@@H]1NC(=O)[C@@H]2C[C@@H](CN2C(=O)c2ccccc2)NC(=O)[C@H](CC(=O)O)NC(=O)CNC1=O |  |  | 5.15 | 600 | 
6 | N=C(N)NCCC[C@@H]1NC(=O)[C@@H]2CC[C@H](C2)NC(=O)[C@H](CC(=O)O)NC(=O)CNC1=O |  |  | 0.26 |  | IC50 (Integrin alpha-V/beta-5 [6]): 1.12 nM
7 | CCC(=O)N1C[C@@H]2C[C@H]1C(=O)N[C@@H](CCCNC(=N)N)C(=O)NCC(=O)N[C@@H](CC(=O)O)C(=O)N2 | 57.9 | 42.1 |  |  | 
8 | COC(=O)[C@H]1[C@@H]2NC(=O)[C@H](CC(=O)O)NC(=O)CNC(=O)[C@H](CCCNC(=N)N)NC(=O)[C@H](C(C)C)NC(=O)[C@@H]21 |  |  |  |  | IC50 (Integrin alpha-5/beta-1 [9]): 1500 nM; IC50 (Integrin alpha-5/beta-1 [10]): 1500 nM; IC50 (Integrin alpha-V/beta-3 [11]): 20 nM; IC50 (Integrin alpha-V/beta-3 [12]): 20 nM
9 | NC(N)=NCCC[C@@H]1NC(=O)CNC(=O)[C@@H](CC(=O)O)N[C@H]2CCC[C@H]3CC[C@H](C1=O)N3C2=O |  |  | 5.64 |  | IC50 (Integrin alpha-V/beta-5 [6]): 0.9 nM
10 | N=C(N)NCCC[C@@H]1NC(=O)[C@@H]2C[C@H](CN2)NC(=O)[C@H](CC(=O)O)NC(=O)CNC1=O (H-[Pro(trans-4-NH2)]RGD; lactam 1-C) | 15.5 | 84.5 |  |  | 
11 | N=C(N)NCCC[C@@H]1NC(=O)[C@@H]2C[C@H](CN2C(=O)c2ccccc2)NC(=O)[C@H](CC(=O)O)NC(=O)CNC1=O | 68.4 | 31.6 |  |  | 
12 | CCC(=O)N1C[C@@H]2C[C@H]1C(=O)N[C@@H](CCCN=C(N)N)C(=O)NCC(=O)N[C@@H](CC(=O)O)C(=O)N2 |  |  | 5.6 | 251 | 
